# In paper PMC5463454 (Cancer discovery, 2016):
# Read-outs that look alike come from different tables or passages of the source.
# What was measured:
# clinical = format: in vivo; conditions: human, plasma, oral; for AUC(0-t) / Cmax: geometric mean (%CV); for Tmax: median (range)
# [1] = in vivo
# [2] = Phase I safety and tolerability
# [3] = test system: target lesions of metastatic breast cancer; assay: [18F]FDG-PET metabolic response; format: in vivo, human; conditions: 600 mg
# cancer cell lines = assay: Cell viability assay; format: cell-based
# AKT pathway effectors = assay: RPPA of paired pretreatment and on-treatment tumor biopsies; format: in vivo, human
# How it was run: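 Patients with solid tumours took test compound orally once daily, 21 days on/7 off per 28-day cycle. At doses ≥100 mg, three consenting patients per cohort had needle core biopsies at baseline and on cycle 1 days 15–21. Cores were snap-frozen and profiled by RPPA for pAKT, pGSK3β, pPRAS40, pmTOR, p4EBP1, pS6 and pERK, comparing on-treatment with paired pretreatment samples.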
# [4] = test system: breast cancer cell line KPL4 (PIK3CA H1047R); assay: Xenograft growth; format: in vivo, mice
# [5] = 400 mg, Day 1, 400 mg (n = 3), single dose
# [6] = 400 mg, Day 15, 400 mg (n = 3), steady state
# [7] = 600 mg, Day 1, 600 mg (n = 7), single dose
# [8] = 600 mg, Day 15, 600 mg (n = 7), steady state
# [9] = 800 mg, Day 1, 800 mg (n = 7), single dose
# [10] = 800 mg, Day 15, 800 mg (n = 5), steady state
compound,measurement,setting,value
CC(C)NC[C@@H](C(=O)N1CCN(c2ncnc3c2[C@H](C)C[C@H]3O)CC1)c1ccc(Cl)cc1 [Ipatasertib],half-life,clinical; 400 mg,53 h
same,AUC(0-t),"clinical; 400 mg, AUC0–24, Day 1, 400 mg (n = 3), single dose",1650 ng·h/mL
same,AUC(0-t),"clinical; 400 mg, AUC0–24,ss, Day 15, 400 mg (n = 3), steady state",3210 ng·h/mL
same,Cmax,clinical; [5],506 ng/mL
same,Cmax,clinical; [6],838 ng/mL
same,Tmax,clinical; [5],1 h
same,Tmax,clinical; [6],1 h
same,half-life,clinical; 600 mg,45.8 h
same,AUC(0-t),"clinical; 600 mg, AUC0–24, Day 1, 600 mg (n = 7), single dose",2670 ng·h/mL
same,AUC(0-t),"clinical; 600 mg, AUC0–24,ss, Day 15, 600 mg (n = 7), steady state",4450 ng·h/mL
same,Cmax,clinical; [7],488 ng/mL
same,Cmax,clinical; [8],748 ng/mL
same,Tmax,clinical; [7],0.58 h
same,Tmax,clinical; [8],0.83 h
same,half-life,clinical; 800 mg,43.8 h
same,AUC(0-t),"clinical; 800 mg, AUC0–24, Day 1, 800 mg (n = 7), single dose",3220 ng·h/mL
same,AUC(0-t),"clinical; 800 mg, AUC0–24,ss, Day 15, 800 mg (n = 5), steady state",6670 ng·h/mL
same,Cmax,clinical; [9],479 ng/mL
same,Cmax,clinical; [10],879 ng/mL
same,Tmax,clinical; [9],2 h
same,Tmax,clinical; [10],3 h
same,"Any AE, grade ≥2 ipatasertib-related",[1]; human,34 (67) Number (%) of patients
same,"Asthenia, grade ≥2 ipatasertib-related",[1]; human,13 (25) Number (%) of patients
same,"Decreased appetite, grade ≥2 ipatasertib-related",[1]; human,3 (6) Number (%) of patients
same,"Diarrhea, grade ≥2 ipatasertib-related",[1]; human,18 (35) Number (%) of patients
same,"Hyperglycemia, grade ≥2 ipatasertib-related",[1]; human,5 (10) Number (%) of patients
same,"Nausea, grade ≥2 ipatasertib-related",[1]; human,14 (27) Number (%) of patients
same,"Rash, grade ≥2 ipatasertib-related",[1]; human,3 (6) Number (%) of patients
same,"Vomiting, grade ≥2 ipatasertib-related",[1]; human,3 (6) Number (%) of patients
same,grade ≥2 AE related to ipatasertib: asthenia,[1]; human,25%
same,grade ≥2 AE related to ipatasertib: decreased appetite,[1]; human,6%
same,grade ≥2 AE related to ipatasertib: diarrhea,[1]; human,35%
same,grade ≥2 AE related to ipatasertib: hyperglycemia,[1]; human,10%
same,grade ≥2 AE related to ipatasertib: nausea,[1]; human,27%
same,grade ≥2 AE related to ipatasertib: rash,[1]; human,6%
same,grade ≥2 AE related to ipatasertib: vomiting,[1]; human,6%
same,patients who discontinued for ipatasertib-related AEs,[1]; human,4%
same,patients with AEs that led to dose reduction,[1]; human,16%
same,patients with at least one AE of any grade related to ipatasertib,[1]; human,92%
same,"serious adverse event: grade 2 renal failure, share of patients",[1]; human,2%
same,"serious adverse event: grade 3 asthenia, share of patients",[1]; human,2%
same,"serious adverse event: grade 3 diarrhea, share of patients",[1]; human,2%
same,"serious adverse event: grade 3 hyperglycemia, share of patients",[1]; human,2%
same,"serious adverse event: grade 3 toxic skin eruption, share of patients",[1]; human,2%
same,time to onset of first grade 1–2 nausea or first grade 1 diarrhea,[1]; human,≤ 7 days
same,time to onset of higher grades of nausea and diarrhea,[1]; human,≤ 14 days
same,time to onset of worst grade of fatigue (grade 3) and rash (grade 2),[1]; human,7 to 14 days
same,colitis or pneumonitis,[1],No cases
same,"serious adverse events (SAE) related to ipatasertib, total",[1],Five serious adverse events
same,maximum tolerated dose (MTD),"[2]; PO QD, 21/7 dosing schedule",600 mg
same,grade 4 AEs or deaths related to ipatasertib,[2]; all doses,no grade 4 AEs or deaths
same,metabolic PET response in one patient with MBC with AKT1 E17K mutation,[3]; HER2-negative MBC,complete metabolic PET response
same,patients with target lesion metabolic PET response (SUVmax decrease ≥20%),"[3]; MBC, cycle 1, 8 of 9 evaluable",89%
same,IC50,"cancer cell lines; read-out: mean IC50 (±SEM), cell viability, cell lines with PTEN loss or PIK3CA mutations, n = 60",4.8 ± 0.56 µM
same,IC50,"cancer cell lines; read-out: mean IC50, cell viability, cells with PIK3CA alterations, n = 40",5 ± 0.71 µM
same,IC50,"cancer cell lines; read-out: mean IC50, cell viability, cells with PTEN alterations, n = 33",3.8 ± 0.73 µM
same,IC50,"cancer cell lines; read-out: mean IC50, cell viability, cells without PIK3CA alterations, n = 60",7.1 ± 0.5 µM
same,IC50,"cancer cell lines; read-out: mean IC50, cell viability, cells without PTEN alterations, n = 67",7.4 ± 0.46 µM
same,IC50,"cancer cell lines; read-out: median IC50, cell viability, cell lines with PTEN loss or PIK3CA mutations, n = 60",2.2 µM
same,IC50,"cancer cell lines; read-out: median IC50, cell viability, cells with PIK3CA alterations, n = 40",2.2 µM
same,IC50,"cancer cell lines; read-out: median IC50, cell viability, cells with PTEN alterations, n = 33",1.3 µM
same,IC50,"cancer cell lines; read-out: median IC50, cell viability, cells without PIK3CA alterations, n = 60",10 µM
same,IC50,"cancer cell lines; read-out: median IC50, cell viability, cells without PTEN alterations, n = 67",10 µM
same,pAKT (Thr308 and Ser473) in on-treatment vs pretreatment biopsies,"AKT pathway effectors; RPPA, 100 mg to 800 mg",dose-dependent accumulation
same,pERK and pHER3 in on-treatment vs pretreatment biopsies,"AKT pathway effectors; RPPA, as low as 100 mg",upregulation
same,inhibition of multiple AKT targets,AKT pathway effectors; approximately,> 80%
same,tumor growth in vivo,[4],decreases the growth
